Assay outcomes (PubChem)
Sampled rows, rich in hits. Any-hit rate of the full collection: about 2.2%.
DENV2 CPE rescue: protects cells from dengue virus 2 cytopathic effect | 350,000 tested, 1.7% active | CPE inhibition, % at 9.99 µM | AID 651640 | DENV2-infected cells, cytopathic effect rescue, plate reader; in the data active = CPE inhibition above about 20%, passing the limit was not always enough; tested in BHK-21 cells;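 note: 0% = median of neutral control wells and 100% = median of positive control wells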
Statin myotox sup: suppression of simvastatin myotoxicity. rescue of ATP level, % at 7.49 µM. C2C12 myotubes + simvastatin, ATP luminescence, 48 h; scaled: DMSO 0, geranylgeraniol control 100. 330,000 tested, 0.78% active;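 active = mean ATP rescue above about 67%, or every replicate alone reaching that limit, limit read from the data, passing the limit was not always enough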;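 note: myotubes were challenged with 10 µM simvastatin during compound exposure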
E-sel inducer: induces E-selectin expression in human endothelial cells. P16581. HUVEC E-selectin immunofluorescence imaging; normalized: neutral wells 0, TNF-alpha wells 100. activation, % at 7.58 µM. 260,000 tested, 0.37% active. AID 686992;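 active = mean E-selectin-positive cell signal at least 10% of the positive control, reached in at least 60% of replicates, without over 20% cell loss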
Target sequence (P16581 whole entry, looked up): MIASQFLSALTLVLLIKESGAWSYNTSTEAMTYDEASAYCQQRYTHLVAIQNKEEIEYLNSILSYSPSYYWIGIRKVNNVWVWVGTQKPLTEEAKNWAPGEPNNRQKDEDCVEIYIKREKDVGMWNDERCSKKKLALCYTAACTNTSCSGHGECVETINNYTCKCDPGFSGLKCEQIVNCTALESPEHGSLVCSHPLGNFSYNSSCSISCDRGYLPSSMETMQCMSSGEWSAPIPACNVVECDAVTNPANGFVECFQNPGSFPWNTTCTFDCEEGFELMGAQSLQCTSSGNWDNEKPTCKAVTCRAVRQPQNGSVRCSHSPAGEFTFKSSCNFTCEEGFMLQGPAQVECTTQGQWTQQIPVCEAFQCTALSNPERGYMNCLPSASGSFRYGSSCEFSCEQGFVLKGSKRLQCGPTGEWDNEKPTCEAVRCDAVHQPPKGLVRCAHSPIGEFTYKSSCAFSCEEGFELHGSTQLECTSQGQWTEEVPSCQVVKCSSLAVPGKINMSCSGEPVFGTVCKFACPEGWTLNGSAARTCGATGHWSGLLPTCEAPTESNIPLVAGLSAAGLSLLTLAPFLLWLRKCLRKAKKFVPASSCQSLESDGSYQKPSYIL
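assay system = HUVEC, human umbilical vein endothelial cells | input = 3,000 HUVEC seeded per well | medium = EGM-2 growth medium on 0.1% gelatin-coated wells | dosing = one compound dose added by pin transfer | signal = immunofluorescence imaging | read-out basis = % PE-positive cells | control set = TNF-alpha, DMSO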
* = called active by the depositor; ? = inconclusive; · = no result given; ! = not confirmed by another sample.

SMILES | DENV2 CPE rescue | Statin myotox sup | E-sel inducer
CC(C)C#Cc1cnc2c(c1)C(=O)N([C@H](C)CO)C[C@H](C)[C@H](CN(C)C(=O)Cc1ccncc1)O2 | -1 | -14 | 0
C=C(C)C(=O)N1CC2(CC(c3cccc(NC(=O)COc4ccc(Cl)cc4)c3)=NO2)C[C@@H]1C(N)=O (some centres not stated) | 34* | 4 | 0
CO[C@H]1CN(C)C(=O)c2ccc(NC(C)=O)cc2OC[C@H](C)N(Cc2cc(F)ccc2F)C[C@@H]1C | 32* | -11 | 4
O=C(C1CC1)N1CC2(C1)[C@@H](c1ccccc1)[C@@H](CO)N2CCC(F)(F)F | 0 | · | 0
COc1ccc(-c2cnc3c(c2)C(=O)N([C@H](C)CO)C[C@@H](C)[C@@H](CN(C)Cc2ccccc2)O3)cc1 | -7 | 58 | 0
O=C(NCC1CCCO1)c1ccc(S(=O)(=O)Nc2ccccc2F)cc1 (configuration not stated) | 101* | · | 2
CCCCOc1ccc(N2CC(C(=O)NC(C)C)CC2=O)cc1 (configuration not stated) | · | 25 | ·
Cc1noc(C)c1NC(=O)Nc1ccc2c(c1)C(=O)N([C@@H](C)CO)C[C@H](C)[C@@H](CN(C)S(=O)(=O)c1c(C)noc1C)OCCCC[C@@H](C)O2 | -1 | ? | 0
C[C@@H]1CN([C@H](C)CO)S(=O)(=O)c2ccc(C3=CCCC3)cc2O[C@@H]1CN(C)C(=O)c1cccnc1 | -4 | -2 | -1
C[C@H](O)C#Cc1ccc2c(c1)O[C@H](CN(C)C(=O)c1ccccc1)[C@H](C)CN([C@@H](C)CO)S2(=O)=O | -6 | 2 | 0
COc1ccc(CCNS(=O)(=O)c2cc3c4c(c2)CCN4C(=O)CC3)cc1OC | -6 | -13 | 2
C[C@H]1CCCCO[C@H](CN(C)C(=O)Nc2ccc(C(F)(F)F)cc2)[C@@H](C)CN([C@@H](C)CO)C(=O)c2cc(NC(=O)C3CCCCC3)ccc2O1 | 87* | -124 | 0
CCOc1cc(-c2noc(CCC(=O)NCCc3ccccc3)n2)ccc1OC | 2 | 18 | 0
COc1ccccc1C#Cc1ccc([C@H]2[C@@H](CO)N(C(=O)C3CCCCC3)[C@H]2C#N)cc1 | -11 | -248 | -1
CNC[C@@H]1Oc2ccc(NS(=O)(=O)c3ccc(C)cc3)cc2CC(=O)N([C@@H](C)CO)C[C@H]1C | 13 | 13 | 21
COc1ccc(CC(=O)OCC(=O)c2ccc(OC)c(OC)c2)cc1 | 30* | -2 | 0
CCCC(=O)Nc1ccc2c(c1)C(=O)N(C)[C@@H]1CC[C@@H](CC(=O)NCCCN(C)C)O[C@@H]1CO2 | ? | 13 | 0
Cc1ccc(S(=O)(=O)Nc2ccc3c(c2)C(=O)N([C@H](C)CO)C[C@@H](C)[C@H](CN(C)C(=O)Nc2ccc4c(c2)OCO4)O3)cc1 | · | 17 | 3
C=CCn1c(COc2ccc(Cl)cc2)nnc1SCC(=O)c1c(N)n(C)c(=O)n(C)c1=O | 3 | 101* | -3
COc1ccccc1C(=O)Nc1ccc(Br)c2cccnc12 | -4 | 6 | ·
C[C@H](CO)N1C[C@H](C)[C@@H](CN(C)Cc2cccc(F)c2)Oc2cc(-c3ccccc3)ccc2S1(=O)=O | ? | -50 | 0
CC(=O)c1cccc(NC(=O)Nc2cccnc2)c1 | · | 81* | ·
C[C@H](CO)N1C[C@H](C)[C@H](CN(C)S(=O)(=O)c2ccc(F)cc2)Oc2ccc(NC(=O)CCCCCC(=O)Nc3ccccc3N)cc2C1=O | -1 | · | -6
O=c1oc2cc(OCc3c(F)c(F)c(F)c(F)c3F)ccc2cc1-c1ccccn1 | 15 | · | -1
CCOC(=O)C(=O)Nc1nnc(SCc2ccc(F)cc2)s1 | -8 | 4 | 39*
SMILES | DENV2 CPE rescue | Statin myotox sup | E-sel inducer
COCC1OS(=O)(=O)NC(CC(=O)SC(C)(C)C)C1C (configuration not stated) | -12 | 10 | ·
O=C(O)C[C@@H]1C[C@H]2c3cc(NC(=O)NC4CCCCC4)ccc3O[C@H]2[C@@H](CO)O1 | -1 | 7 | 0
Cc1nc2cc(NC(=O)c3ccc([N+](=O)[O-])s3)ccc2s1 | 73* | 5 | 0
O=C(C[C@H]1CC[C@@H](NC(=O)NC2CCCCC2)[C@@H](CO)O1)NCc1ccccc1 | -1 | 5 | 0
C[C@H](CO)N1C[C@H](C)[C@H](CN(C)Cc2ccc(C(=O)O)cc2)Oc2c(NS(=O)(=O)c3ccccc3)cccc2C1=O | 50* | -3 | 0
C[C@@H](O)C#Cc1cnc2c(c1)C(=O)N([C@@H](C)CO)C[C@H](C)[C@H](CN(C)Cc1cccc(F)c1)O2 | -4 | -1 | 0
NC(=O)[C@@H]1CC2(CC(c3cccc(NC(=O)COc4ccc(Cl)cc4)c3)=NO2)CN1C(=O)c1ccccc1 (some centres not stated) | 66* | 5 | 0
Cc1noc(C)c1S(=O)(=O)Nc1ccc2c(c1)CC(=O)N([C@@H](C)CO)C[C@@H](C)[C@@H](CN(C)S(C)(=O)=O)O2 | -3 | 11 | -10
C[C@@H]1CN([C@@H](C)CO)C(=O)Cc2cc(NC(=O)Cc3ccccc3)ccc2O[C@H]1CN(C)Cc1ccccc1 | 11 | -4 | 1
C[C@@H]1CN([C@H](C)CO)C(=O)c2cc(N(C)C)ccc2O[C@@H](C)CCCCO[C@H]1CN(C)C(=O)Nc1cccc2ccccc12 | 13 | 34 | ·
Cc1ccc(-c2nnn(CC(=O)N(CCO)C(C(=O)NC3CCCCC3)c3ccncc3)n2)o1 (configuration not stated) | 13 | · | ·
C[C@H](CO)N1C[C@H](C)[C@@H](CN(C)Cc2cccc(F)c2)OCc2ccccc2-c2ccccc2C1=O | 4 | -18 | 0
CC(=O)NCCC(=O)Nc1cc(S(=O)(=O)N2CCCCC2)ccc1N1CCN(C)CC1 | 31* | 8 | 0
C[C@@H]1CCCCO[C@@H](CN(C)C(=O)Nc2ccc(F)cc2)[C@@H](C)CN([C@H](C)CO)C(=O)c2cc(NC(=O)CCC(F)(F)F)ccc2O1 | -5 | · | ·
Cc1noc(C)c1S(=O)(=O)Nc1ccc2c(c1)CC(=O)N([C@H](C)CO)C[C@H](C)[C@H](CN(C)Cc1ccc(C(=O)Nc3ccccc3N)cc1)O2 | -7 | · | ·
COc1ccc(S(=O)(=O)Nc2ccc3c(c2)C(=O)N([C@@H](C)CO)C[C@H](C)[C@H](CN(C)S(=O)(=O)c2ccc(Cl)cc2)OCCCC[C@H](C)O3)cc1 | 25* | · | 0
O=C(Nc1ccn(CCCN2CCN(c3ncccn3)CC2)c(=O)n1)OCc1ccccc1 | 6 | 4 | 2
N#Cc1cccnc1N1CCN(C(=O)c2ccc3c(c2)S(=O)(=O)c2ccccc2C3=O)CC1 | -3 | 0 | 0
Cc1ccccc1NC(=O)c1ccc(C)c(S(=O)(=O)Nc2ccccn2)c1 | 4 | 97* | ·
C[C@@H]1CN([C@H](C)CO)C(=O)c2cc(NC(=O)c3ccccc3)ccc2O[C@@H](C)CCCCO[C@@H]1CN(C)S(C)(=O)=O | 0 | -6 | 0
